Laboratory results from ChEMBL document CHEMBL1122233, “Antihypertensive 9-substituted 1-oxa-4,9-diazaspiro[5.5]undecan-3-ones” (J Med Chem, 1983).

Key:
Format in all cases: functional, Artery
Settings in all cases: route oral
Rattus norvegicus [1] = experiment: Percentage fall in systolic blood pressure after 3 hr at 0.31 mg/kg given perorally
Method in brief: (§1)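 Male Okamoto-Aoki spontaneously hypertensive rats, trained, in groups of four matched for mean systolic pressure; five treated groups and one vehicle control run concurrently. Oral dosing in water (solution or suspension, 0.1 mL/10 g) on two consecutive mornings. On day 2, rats were restrained at 30.0 ± 1.0 °C and tail-cuff systolic pressure recorded at 1–4 h; percent fall versus control, 1-tail t test, p ≤ 0.05.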

Rattus norvegicus [2] = experiment: Percentage fall in systolic blood pressure after 1 hr at 0.31 mg/kg given perorally; method in brief: as §1
Rattus norvegicus [3] = experiment: Percentage fall in systolic blood pressure after 1 hr at 1.25 mg/kg given perorally; method in brief: as §1
Rattus norvegicus [4] = experiment: Percentage fall in systolic blood pressure after 2 hr at 0.31 mg/kg given perorally; method in brief: as §1
Rattus norvegicus [5] = experiment: Percentage fall in systolic blood pressure after 2 hr at 1.25 mg/kg given perorally; method in brief: as §1
Rattus norvegicus [6] = experiment: Percentage fall in systolic blood pressure after 4 hr at 0.31 mg/kg given perorally; method in brief: as §1
Rattus norvegicus [7] = experiment: Percentage fall in systolic blood pressure after 4 hr at 1.25 mg/kg given perorally; method in brief: as §1
Rattus norvegicus [8] = experiment: Percentage fall in systolic blood pressure after 3 hr at 1.25 mg/kg given perorally; method in brief: as §1

SMILES: COc1cc2nc(N3CCN(C(=O)c4ccco4)CC3)nc(N)c2cc1OC [PRAZOSIN]
- Decrease in SBP (Rattus norvegicus [1]): 21%
- Decrease in SBP (Rattus norvegicus [2]): 19%
- Decrease in SBP (Rattus norvegicus [3]): 26%
- Decrease in SBP (Rattus norvegicus [4]): 31%
- Decrease in SBP (Rattus norvegicus [5]): 46%
- Decrease in SBP (Rattus norvegicus [6]): 26%
- Decrease in SBP (Rattus norvegicus [7]): 31%
- Decrease in SBP (Rattus norvegicus [8]): 36%
